Legend:
[1] = test system: yeast y272 cotransformed with pWS192 and pWS496; experiment: Yeast toxicity assay; assay type: cell-based; conditions: for yeast saturation density relative to DMSO-treated control: 100 µM compound, 44 h at 30 °C; for yeast saturation density relative to DMSO-treated culture: lower concentrations of compounds
Outline: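 Saturated starter culture of y272 carrying pWS192 (MFA1) and pWS496 (PGK-driven HA-tagged rat IDE) was diluted 1:2000 into SC-UW and treated with DMSO or compound (100 µM, or lower empirically chosen doses), in triplicate. Cultures were grown 44 h at 30 °C, or 72 h where needed.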

Ste23p = target: T1, Ste23p (Saccharomyces cerevisiae, UniProt Q06010); experiment: Target specificity: Ste23p activity with a-factor–based peptide; assay type: biochemical, yeast; conditions: 100 µM compound; 30 °C; relative to DMSO control = 100%
T1 sequence (Q06010 1-1027): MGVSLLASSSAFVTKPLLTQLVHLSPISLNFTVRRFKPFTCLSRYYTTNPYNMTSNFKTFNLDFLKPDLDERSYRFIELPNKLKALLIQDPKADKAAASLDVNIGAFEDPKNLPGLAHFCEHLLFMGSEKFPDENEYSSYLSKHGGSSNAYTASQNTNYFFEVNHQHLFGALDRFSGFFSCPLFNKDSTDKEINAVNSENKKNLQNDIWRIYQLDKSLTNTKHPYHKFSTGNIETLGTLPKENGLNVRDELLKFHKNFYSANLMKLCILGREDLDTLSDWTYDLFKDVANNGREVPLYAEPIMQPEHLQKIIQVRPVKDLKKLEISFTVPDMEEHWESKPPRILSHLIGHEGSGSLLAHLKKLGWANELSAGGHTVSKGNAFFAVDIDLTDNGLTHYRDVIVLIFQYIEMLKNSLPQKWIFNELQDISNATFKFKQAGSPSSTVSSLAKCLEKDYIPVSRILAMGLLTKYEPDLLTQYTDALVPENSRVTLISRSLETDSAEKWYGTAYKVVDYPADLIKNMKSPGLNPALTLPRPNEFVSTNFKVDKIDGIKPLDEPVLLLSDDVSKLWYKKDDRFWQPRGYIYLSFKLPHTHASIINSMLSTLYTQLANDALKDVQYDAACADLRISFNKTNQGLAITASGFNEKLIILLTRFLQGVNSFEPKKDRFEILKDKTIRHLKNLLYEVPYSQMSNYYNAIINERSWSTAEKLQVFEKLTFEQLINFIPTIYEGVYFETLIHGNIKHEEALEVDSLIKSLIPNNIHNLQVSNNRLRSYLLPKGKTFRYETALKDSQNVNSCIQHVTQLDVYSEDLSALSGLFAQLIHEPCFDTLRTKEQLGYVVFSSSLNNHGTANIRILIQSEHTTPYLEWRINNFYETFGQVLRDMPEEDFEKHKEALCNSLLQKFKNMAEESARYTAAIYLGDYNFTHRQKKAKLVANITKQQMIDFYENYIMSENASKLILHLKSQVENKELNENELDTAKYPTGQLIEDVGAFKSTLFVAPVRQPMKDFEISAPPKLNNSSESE
Outline: (§1)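 Single-dose specificity assay with a-factor–based fluorogenic peptide (50 µM) in 0.1 M KPi pH 7.6. Ste23p was used at 10 µg/mL and 30 °C; trypsin and pronase E at 0.5 µg/mL each under the 37 °C HTS conditions. Enzymes were preincubated 10 min with 100 µM compound. Triplicate rates were normalized by trypsin/pronase full digestion and given relative to DMSO control (100%).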

rat IDE = target: T2, rat IDE (Rattus norvegicus, UniProt P35559); experiment: Kinetic analysis of rat IDE in presence of activator; assay type: biochemical; conditions: compound 100 µM; 0.1 M KPi pH 7.6; DMSO control 154.8 ± 12.26
T2 sequence (P35559 1-1019): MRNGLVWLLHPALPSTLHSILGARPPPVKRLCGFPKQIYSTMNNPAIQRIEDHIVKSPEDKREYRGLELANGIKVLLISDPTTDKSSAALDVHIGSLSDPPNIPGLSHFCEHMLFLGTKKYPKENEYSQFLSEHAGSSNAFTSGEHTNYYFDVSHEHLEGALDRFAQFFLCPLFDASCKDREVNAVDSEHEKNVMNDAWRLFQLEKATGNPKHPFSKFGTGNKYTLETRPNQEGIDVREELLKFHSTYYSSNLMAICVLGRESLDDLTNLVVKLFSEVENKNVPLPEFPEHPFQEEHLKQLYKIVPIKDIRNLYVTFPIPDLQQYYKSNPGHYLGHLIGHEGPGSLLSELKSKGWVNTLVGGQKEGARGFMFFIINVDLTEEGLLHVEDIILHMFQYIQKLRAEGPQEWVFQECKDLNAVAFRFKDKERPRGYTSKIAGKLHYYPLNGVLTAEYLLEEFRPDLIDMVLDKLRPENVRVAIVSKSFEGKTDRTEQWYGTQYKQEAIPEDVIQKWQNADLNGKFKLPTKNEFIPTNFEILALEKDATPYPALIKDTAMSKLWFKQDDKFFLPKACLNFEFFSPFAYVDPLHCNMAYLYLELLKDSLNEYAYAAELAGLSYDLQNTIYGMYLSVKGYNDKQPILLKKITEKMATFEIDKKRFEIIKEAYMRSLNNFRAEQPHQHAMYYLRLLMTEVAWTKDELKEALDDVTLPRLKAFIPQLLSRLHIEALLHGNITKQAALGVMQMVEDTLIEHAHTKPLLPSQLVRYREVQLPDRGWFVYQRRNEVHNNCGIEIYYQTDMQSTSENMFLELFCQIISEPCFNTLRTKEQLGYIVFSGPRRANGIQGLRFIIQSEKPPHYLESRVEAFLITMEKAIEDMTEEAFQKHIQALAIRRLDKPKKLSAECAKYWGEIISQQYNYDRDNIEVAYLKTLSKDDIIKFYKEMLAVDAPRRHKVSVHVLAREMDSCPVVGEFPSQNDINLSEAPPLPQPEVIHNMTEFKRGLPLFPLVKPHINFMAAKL

bovine trypsin = target: T3, bovine trypsin (Bos taurus, UniProt P00760); experiment: Target specificity: trypsin activity with a-factor–based peptide; assay type: biochemical; conditions: 100 µM compound; relative to DMSO control = 100%
T3 sequence (P00760 24-246): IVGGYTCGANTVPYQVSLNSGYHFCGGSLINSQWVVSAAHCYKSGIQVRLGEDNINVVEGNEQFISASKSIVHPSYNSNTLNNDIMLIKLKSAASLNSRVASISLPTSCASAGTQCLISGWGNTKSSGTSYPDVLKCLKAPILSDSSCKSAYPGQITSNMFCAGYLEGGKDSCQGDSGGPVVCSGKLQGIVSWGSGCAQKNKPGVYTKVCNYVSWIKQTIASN
Outline: as §1

SMILES	yeast saturation density relative to DMSO-treated control [1]	% Activity Ste23p (Ste23p)	Vmax (rat IDE)	% Activity Trypsin (bovine trypsin)	yeast saturation density relative to DMSO-treated culture ([1]; 44 h)	yeast culture density relative to DMSO-treated culture ([1]; incubation extended to 72 h)	saturated growth of treated yeast cultures ([1]; lowest concentration evaluated 12.5 µM, 44 h)
O=S(=O)(O)CCCc1cccc2ccccc12 [Compound 1]	> 90%	112.0 ± 5.4%	194.1 ± 5.85 nmol/min/mg	94.2 ± 0.3%			
Cn1ncc2c(NCCc3ccccc3)nc(Cl)nc21 [Compound 2]		117.2 ± 2.8%	164.2 ± 6.4 nmol/min/mg	115.1 ± 3.9%			
O=S(=O)(O)c1cc(O)c2c(O)c(N=Nc3cccc4ccccc34)c(S(=O)(=O)O)cc2c1 [Compound 3]	> 90%	90.4 ± 0.6%		99.3 ± 2.2%			
Nc1nc(SCc2ccccc2Cl)cc(C(=O)O)n1 [Compound 5]		103.4 ± 1.6%	127.8 ± 10.41 nmol/min/mg	94.3 ± 5.4%	> 90%		
O=C(CCN1CC2CCC(CC2)C1)c1cccs1 [Compound 6]	completely inhibited growth	82 ± 0.3%	176.3 ± 7.35 nmol/min/mg	111.5 ± 2.8%	> 90%		
O=C(O)c1ccc(Oc2nc3ccccc3s2)cc1 [Compound 7]		102.1 ± 1.7%	194.1 ± 13.81 nmol/min/mg	111.0 ± 1.2%		> 85%	did not achieve saturated growth
O=[N+]([O-])/C=C/c1cc2ccccc2[nH]1 [Compound 8]	completely inhibited growth	80.1 ± 6.0%	185.0 ± 9.73 nmol/min/mg	101.8 ± 1.8%	> 90%		

From PMC5901702 (Journal of biomolecular screening, 2012)
